Laboratory results published in ChEMBL document CHEMBL1143811, “Bis-acridines as lead antiparasitic agents: structure-activity analysis of a discrete compound library in vitro” (Antimicrob Agents Chemother, 2007).
Values after ≈ are worked out from the molar mass of the structure shown. Active and inactive are the calls of the source. No cut-off for these calls is given here.

What was measured:
[1] = test system: Trypanosoma brucei brucei; assay: Antimicrobial activity against Trypanosoma brucei brucei clone 427-221a at 1.56 uM; type: functional
Entamoeba histolytica = assay: Antimicrobial activity against Entamoeba histolytica HM1 IMSS trophozoites after 48 hrs; type: functional, organism-based; details: 60 h, in the assay text read “60 hrs” for “48 hrs”
Procedure, shortened: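 Trophozoites were grown axenically in TYI-S-33 with 10% bovine adult serum and seeded at ~10^4 cells/well. Compound (range up to 10 µM) was added to 48-h log-phase cultures, then incubated 60 h at 37°C under anaerobic conditions. Viability was read by CellTiter-Glo luminescence. EC50 came from quadruplicate wells in two independent experiments.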

HL-60 = assay: (§1) Cytotoxicity against human HL60 cells; type: cell-based; details: Homo sapiens, HL-60
Procedure, shortened: (§2)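 Bloodstream-form T. b. brucei in Baltz medium (~10^4/ml) and HL-60 cells in RPMI 1640 (~10^5/ml), both with 16.7% FBS, were exposed 48 h at 37°C in 5% CO2 to compound up to 10 µM in 1% final DMSO. Live cells were hemocytometer-counted, by motility (trypanosomes) or trypan blue exclusion (HL-60). EC50 was taken by regression versus DMSO cultures from three experiments. MIC was the lowest fully lethal concentration, judged microscopically.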

[2] = as §1; type: cell-based, HL-60; details: human, HL-60 cells; read-out: MIC; procedure, shortened: as §2
[3] = Selectivity index, ratio of MIC for HL60 cells to MIC for Trypanosoma brucei brucei clone 427-221a; type: functional, HL-60; procedure, shortened: as §2
Leishmania major [4] = assay: Antileishmanial activity against Leishmania major MHOM/IL/81/FE/BNI amastigotes after 48 hrs at 1 uM; type: functional, organism-based
Procedure, shortened: (§3)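 Peritoneal macrophages from BALB/c mice (6-8 wk) adhered 2 h at 37°C, infected 24 h with stationary-phase L. major promastigotes at 10:1 parasite:macrophage, washed, then exposed 48 h to compound at 0.0001 to 10 µM. Intracellular amastigotes stained with acridine orange/ethidium bromide and counted by fluorescence microscopy; percent amastigotes cleared versus DMSO-treated cultures; three repeats.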

[5] = Selectivity index, ratio of EC50 for HL60 cells to EC50 for Trypanosoma brucei brucei clone 427-221a; type: functional, HL-60; procedure, shortened: as §2
Schistosoma mansoni [6] = assay: Antimicrobial activity against Schistosoma mansoni assessed as worm vitality at 3 uM after 4 hrs; type: functional, organism-based
Procedure, shortened: (§4)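 20-day-old worms were obtained by perfusion of BALB/c mice infected with 200 cercariae. About 20 worms/well were kept in Basch 169 with 10% bovine calf serum, preincubated 24 h at 37°C in 5% CO2, then exposed to 1, 3 or 6 µM. Vitality (feeding, flexing, gut peristalsis; death = nonmotile, shrunken, dark) was scored at 4 and 18 h in two experiments.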

MRC5 = assay: Toxicity against human MRC5 cells at 3.13 uM; type: cell-based; details: mrc5, 3.13 µM
Plasmodium falciparum [7] = assay: Antimicrobial activity against chloroquine-sensitive Plasmodium falciparum 3D7 after 72 hrs; type: functional, organism-based; details: 3D7, 72 h
Plasmodium falciparum [8] = assay: Antimalarial activity against chloroquine-resistant Plasmodium falciparum FcB1R after 72 hrs; type: functional, organism-based
Leishmania donovani = assay: Antileishmanial activity against Leishmania donovani MHOM/SD/00/1S-2D promastigotes assessed as parasite death at 10 uM after 72 hrs; type: functional
Procedure, shortened: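 Promastigotes seeded at 1.5 x 10^5 cells/ml in medium 199 with 10% heat-inactivated FBS. Compound added at a final 10 µM, in triplicate, in sealed flasks at 27°C for up to 7 days. Aliquots taken daily and viability read by CellTiter-Glo luminescence. Result given as percent reduction in viability relative to DMSO-treated cultures. Controls were K11777 or amphotericin B at 10 µM.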

[9] = Cytotoxicity against BALB/c mouse peritoneal macrophages at 1 uM after 48 hrs hrs; type: cell-based; details: macrophage
Schistosoma mansoni [10] = assay: Antimicrobial activity against Schistosoma mansoni assessed as worm vitality at 6 uM after 4 hrs; type: functional, organism-based; procedure, shortened: as §4
[11] = Cytotoxicity against BALB/c mouse peritoneal macrophages at 10 uM after 48 hrs hrs; type: cell-based; details: macrophage
Plasmodium falciparum [12] = assay: Antimicrobial activity against chloroquine-resistant Plasmodium falciparum W2 after 72 hrs; type: functional, organism-based; details: W2, 72 h
Trichomonas vaginalis [13] = assay: Antimicrobial activity against Trichomonas vaginalis G3 assessed as parasite death at 10 uM after 24 hrs; type: functional
Procedure, shortened: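 G3 strain grown in Diamond's medium at 37°C. Assay culture set up as 0.5 ml dense culture diluted into 5.0 ml complete medium. Compound at a final 10 µM for 24 h at 37°C. Motile cells counted by hemocytometer. Result is percent dead parasites relative to DMSO-treated cultures, from five separate experiments. Controls were untreated, DMSO and metronidazole.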

[14] = test system: Trypanosoma brucei brucei; assay: Antimicrobial activity against Trypanosoma brucei brucei clone 427-221a after 48 hrs; type: functional, organism-based; procedure, shortened: as §2
Trichomonas vaginalis [15] = assay: Antimicrobial activity against Trichomonas vaginalis G3 assessed as parasite death at 1 uM after 24 hrs; type: functional
J774 = assay: Cytotoxicity against mouse J774 cells; type: cell-based
Leishmania major [16] = assay: Antileishmanial activity against Leishmania major MHOM/IL/81/FE/BNI amastigotes after 48 hrs; type: functional, organism-based; procedure, shortened: as §3

| Structure (SMILES) | Activity [1] [%] | EC50 (Entamoeba histolytica) [nM] | EC50 (HL-60) [nM] | MCC [2] [µM] | Ratio [3] | Activity (Leishmania major [4]) | Ratio EC50 [5] | Activity (Schistosoma mansoni [6]) | Activity (MRC5) [%] | EC50 (Plasmodium falciparum [7]) [nM] | EC50 (Plasmodium falciparum [8]) [nM] | Activity (Leishmania donovani) [%] | Activity [9] | Activity (Schistosoma mansoni [10]) | Activity [11] | EC50 (Plasmodium falciparum [12]) [nM] | Activity (Trichomonas vaginalis [13]) [%] | EC50 [14] [nM] | MIC [14] [µM] | further results |
| --- | --- | --- | --- | --- | --- | --- | --- | --- | --- | --- | --- | --- | --- | --- | --- | --- | --- | --- | --- | --- |
| COc1ccc2nc3cc(Cl)ccc3c(NCCCNCCCNc3c4ccc(Cl)cc4nc4ccc(OC)cc34)c2c1 | 100 | 5000 | 244 | 10 | 10 | inactive | 214 | Active | 100 | 127 | 55 | 95 | Toxic | Active | Toxic | 180 | 23 | 1.1 | 1 (≈ 0.615 µg/mL) | – |
| COc1ccc2nc3cc(Cl)ccc3c(NCCCCN(CCCNc3c4ccc(Cl)cc4nc4ccc(OC)cc34)C(=O)[C@H](C)N)c2c1 | – | 5000 | 225 | 10 | 10 | inactive | 242 | – | – | 310 | – | 93 | Toxic | – | Toxic | 303 | 80 | 0.9 | 1 (≈ 0.7 µg/mL) | – |
| Cc1ncc([N+](=O)[O-])n1CCO [METRONIDAZOLE] | – | 2000 | – | – | – | – | – | – | – | – | – | – | – | – | – | – | – | – | – | Activity (Trichomonas vaginalis [15]): 100% |
| COc1ccc2nc3cc(Cl)ccc3c(NCCOCCOCCNc3c4ccc(Cl)cc4nc4ccc(OC)cc34)c2c1 | – | 5000 | 3040 | 10 | 10 | inactive | 524 | – | – | 61 | – | 96 | Toxic | – | Toxic | 74 | 75 | 5.8 | 1 (≈ 0.632 µg/mL) | – |
| COc1ccc2nc3cc(Cl)ccc3c(NCCNCCCNCCNc3c4ccc(Cl)cc4nc4ccc(OC)cc34)c2c1 | – | 5000 | 120 | 1 | 1 | inactive | 91 | Active | – | 105 | – | 99 | Toxic | Active | Toxic | 136 | 75 | 1.3 | 1 (≈ 0.644 µg/mL) | – |
| COc1ccc2nc3cc(Cl)ccc3c(NCCCCNCCCNc3c4ccc(Cl)cc4nc4ccc(OC)cc34)c2c1 | 100 | 5000 | 144 | 10 | 10 | – | 209 | Active | 100 | 62 | 61 | 96 | – | Active | Toxic | 135 | 3 | 0.7 | 1 (≈ 0.629 µg/mL) | Activity (J774): Toxic; EC50 (Leishmania major [16]): 800 nM |
